≈ marks a conversion by molar mass, not a printed value.
How the values were obtained:
[1] = test system: Mycobacterium tuberculosis; assay: Antimycobacterial activity against Mycobacterium tuberculosis H37Rv assessed as mycobacterial growth inhibition by microplate alamar blue assay; format: functional
In short: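 M. tuberculosis H37Rv under normoxic conditions, microplate alamar blue assay (MABA) following Cho et al. Read-out is MIC.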

[2] = test system: Mycobacterium tuberculosis; assay: Antimycobacterial activity against Mycobacterium tuberculosis H37Rv assessed as mycobacterial growth inhibition by low oxygen recovery assay; format: functional
In short: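 M. tuberculosis H37Rv under hypoxic conditions, low-oxygen recovery assay (LORA) following Cho et al. Read-out is MIC.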

[3] = Cytotoxicity against human HeLa cells; format: toxicity, cell-based
[4] = Cytotoxicity against African green monkey Vero cells; format: toxicity, cell-based; details: chlorocebus sabaeus
[5] = test system: Mycobacterium tuberculosis; assay: Antimycobacterial activity against drug-sensitive Mycobacterium tuberculosis assessed as mycobacterial growth inhibition; format: functional
[6] = Apparent permeability across apical side to basolateral side in dog MDCK cells; format: ADME, cell-based, Canis lupus familiaris
[7] = Apparent permeability across basolateral side to apical side in dog MDCK cells; format: ADME, cell-based, Canis lupus familiaris
[8] = Efflux ratio of apparent permeability across basolateral to apical over apical to basolateral membrane in dog MDCK cells; format: ADME, cell-based, Canis lupus familiaris
[9] = Plasma protein binding in human assessed as bound fraction; format: ADME, cell-free; details: read-out: PPB
[10] = Plasma protein binding in rat assessed as bound fraction; format: ADME, cell-free; details: read-out: PPB
[11] = Microsomal stability in human liver microsomes assessed as clearance; format: ADME, Microsome; details: read-out: CLH
[12] = Microsomal stability in rat liver microsomes assessed as clearance; format: ADME, Microsome; details: read-out: CLH
[13] = Microsomal stability in mouse liver microsomes assessed as clearance; format: ADME, Microsome; details: read-out: CLH
Cytochrome P450 1A2 = biological target: T1, Cytochrome P450 1A2 (Homo sapiens, UniProt P05177); assay: Inhibition of CYP1A2 (unknown origin); format: ADME
T1 sequence (P05177 whole entry): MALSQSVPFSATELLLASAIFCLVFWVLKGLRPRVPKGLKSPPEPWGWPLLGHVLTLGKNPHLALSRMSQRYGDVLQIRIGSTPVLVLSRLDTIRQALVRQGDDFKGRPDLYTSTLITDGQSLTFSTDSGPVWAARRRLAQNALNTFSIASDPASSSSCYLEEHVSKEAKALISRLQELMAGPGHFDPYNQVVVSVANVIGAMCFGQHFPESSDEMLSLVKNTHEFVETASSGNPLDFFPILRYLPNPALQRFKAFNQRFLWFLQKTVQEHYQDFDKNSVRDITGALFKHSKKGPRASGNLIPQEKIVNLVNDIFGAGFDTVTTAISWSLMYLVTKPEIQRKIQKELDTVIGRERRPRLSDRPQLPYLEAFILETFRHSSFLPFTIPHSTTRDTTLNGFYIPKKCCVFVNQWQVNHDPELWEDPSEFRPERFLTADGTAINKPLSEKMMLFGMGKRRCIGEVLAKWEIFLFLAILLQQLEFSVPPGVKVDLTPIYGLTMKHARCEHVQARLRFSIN
In short: (§1)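 Each CYP isoform screened for inhibition at a single test concentration of 10 μM.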

Cytochrome P450 2C9 = Cytochrome P450 2C9 (Homo sapiens, UniProt P11712); assay: Inhibition of CYP2C9 (unknown origin); format: ADME; in short: as §1
Cytochrome P450 2C19 = Cytochrome P450 2C19 (Homo sapiens, UniProt P33261); assay: Inhibition of CYP2C19 (unknown origin); format: ADME; in short: as §1
Cytochrome P450 2D6 = Cytochrome P450 2D6 (Homo sapiens, UniProt P10635); assay: Inhibition of CYP2D6 (unknown origin); format: ADME; in short: as §1
Cytochrome P450 3A4 = Cytochrome P450 3A4 (Homo sapiens, UniProt P08684); assay: Inhibition of CYP3A4 (unknown origin); format: ADME; in short: as §1
[14] = biological target: Voltage-gated inwardly rectifying potassium channel KCNH2 (Homo sapiens, UniProt Q12809); assay: Inhibition of human ERG; format: toxicity
[15] = Clearance in mouse at 1 mg/kg,iv; format: ADME, organism-based; details: in vivo
In short: (§2)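 CD-1 mice. Single iv dose of 1 mg/kg. Clearance and half-life are derived from plasma concentration-time data.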

[16] = Volume of distribution at steady state in mouse at 1 mg/kg,iv; format: ADME, organism-based; details: in vivo, read-out: Vdss
In short: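 PK in CD-1 mice at 1 mg/kg iv and 6.25 mg/kg po. Vd, CL and t1/2 taken from the iv arm; Cmax, AUC0-last and F% taken from the oral arm.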

[17] = Half life in mouse at 1 mg/kg,iv; format: ADME, organism-based; details: in vivo; in short: as §2
[18] = Cmax in mouse at 6.25 mg/kg,po; format: ADME, organism-based; set-up: dose 6.25 mg/kg, route po; details: in vivo
[19] = AUC (0 to last) in mouse at 6.25 mg/kg,po; format: ADME, organism-based; set-up: time 0 - last, dose 6.25 mg/kg, route po; details: in vivo
[20] = Oral bioavailability in mouse at 6.25 mg/kg; format: ADME, organism-based; details: in vivo
[21] = Clearance in Sprague-Dawley rat at 1 mg/kg,iv; format: ADME, organism-based; details: in vivo
In short: (§3)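 SD rats. Single iv dose of 1 mg/kg. Clearance and half-life are derived from plasma concentration-time data.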

[22] = Volume of distribution at steady state in Sprague-Dawley rat at 1 mg/kg,iv; format: ADME, organism-based; details: in vivo, read-out: Vdss
In short: (§4)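 PK in SD rats (1 mg/kg iv, 5.0 mg/kg po) and Beagle dogs (0.5 mg/kg iv, 2.0 mg/kg po). Vd taken from the iv arm, alongside CL and t1/2. Cmax and AUC0-last taken from the oral arm; F% calculated.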

[23] = Half life in Sprague-Dawley rat at 1 mg/kg,iv; format: ADME, organism-based; details: in vivo; in short: as §3
[24] = Cmax in Sprague-Dawley rat at 5 mg/kg,po; format: ADME, organism-based; set-up: dose 5 mg/kg, route po; details: in vivo
[25] = AUC (0 to last) in Sprague-Dawley rat at 5 mg/kg,po; format: ADME, organism-based; set-up: time 0 - last, dose 5 mg/kg, route po; details: in vivo
[26] = Oral bioavailability in Sprague-Dawley rat at 5 mg/kg; format: ADME, organism-based; details: in vivo
[27] = Clearance in Beagle dog at 0.5 mg/kg,iv; format: ADME, organism-based, Canis lupus familiaris; details: in vivo
In short: (§5)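 Beagle dogs. Single iv dose of 0.5 mg/kg. Clearance and half-life are derived from plasma concentration-time data.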

[28] = Volume of distribution at steady state in Beagle dog at 0.5 mg/kg,iv; format: ADME, organism-based, Canis lupus familiaris; details: in vivo, read-out: Vdss; in short: as §4
[29] = Half life in Beagle dog at 0.5 mg/kg,iv; format: ADME, organism-based, Canis lupus familiaris; details: in vivo; in short: as §5
[30] = Cmax in Beagle dog at 2 mg/kg,po; format: ADME, organism-based, Canis lupus familiaris; set-up: dose 2 mg/kg, route po; details: in vivo
[31] = AUC (0 to last) in Beagle dog at 2 mg/kg,po; format: ADME, organism-based, Canis lupus familiaris; set-up: time 0 - last, dose 2 mg/kg, route po; details: in vivo
[32] = Oral bioavailability in Beagle dog at 2 mg/kg; format: ADME, organism-based, Canis lupus familiaris; details: in vivo
[33] = Drug concentration in CD-1 mouse lung at 6.25 mg/kg,po measured after 96 hrs; format: ADME, organism-based; details: read-out: Ct
In short: (§6)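 Tissue distribution study in CD-1 mice (6.25 mg/kg oral) and SD rats (5.0 mg/kg oral). Lung concentration (ng/g) and plasma concentration (ng/mL) measured 96 h after dosing. Lung/plasma ratio is lung concentration divided by plasma concentration.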

[34] = Drug concentration in CD-1 mouse plasma at 6.25 mg/kg,po measured after 96 hrs; format: ADME, organism-based; in short: as §6
[35] = Ratio of drug concentration in CD-1 mouse lung to plasma at 6.25 mg/kg,po measured after 96 hrs; format: ADME, organism-based; in short: as §6
[36] = Drug concentration in Sprague-Dawley rat lung at 5 mg/kg,po measured after 96 hrs; format: ADME, organism-based; details: read-out: Ct; in short: as §6
[37] = Drug concentration in Sprague-Dawley rat plasma at 5 mg/kg,po measured after 96 hrs; format: ADME, organism-based; in short: as §6
[38] = Ratio of drug concentration in Sprague-Dawley rat lung to plasma at 5 mg/kg,po measured after 96 hrs; format: ADME, organism-based; in short: as §6
[39] = AUC in Sprague-Dawley rat at 200 mg/kg,po measured after 14 days; format: ADME, organism-based; set-up: dose 200 mg/kg, time 14 day, route po; details: in vivo
In short: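 14-day pilot toxicology study in rats, 8 males and 8 females per dose level. Daily oral dosing, with 200 mg/kg as the high dose. Drug exposure is reported as AUC in µM·h.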

[40] = Toxicity in Sprague-Dawley rat assessed as death at 200 mg/kg,po measured after 14 days; format: organism-based; details: in vivo, 336 h, time 14 day
In short: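 14-day pilot oral toxicology study in rats, 8 males and 8 females per dose level. Dosing once daily at 30, 100 and 200 mg/kg, with the reference drug at 200 mg/kg. Deaths counted over the 14 days; drug exposure (AUC) recorded in the high-dose groups.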

[41] = Toxicity in Beagle dog assessed as effect on electrocardiogram at 200 mg/kg,po; format: organism-based, Canis lupus familiaris; details: in vivo
In short: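 14-day GLP toxicology study in Beagle dogs; oral dosing once daily at 200 mg/kg, given in parallel with the reference drug. ECG recorded daily to detect qualitative changes and QTc interval prolongation.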

Cytochrome P450 2C9, sequence (P11712 whole entry): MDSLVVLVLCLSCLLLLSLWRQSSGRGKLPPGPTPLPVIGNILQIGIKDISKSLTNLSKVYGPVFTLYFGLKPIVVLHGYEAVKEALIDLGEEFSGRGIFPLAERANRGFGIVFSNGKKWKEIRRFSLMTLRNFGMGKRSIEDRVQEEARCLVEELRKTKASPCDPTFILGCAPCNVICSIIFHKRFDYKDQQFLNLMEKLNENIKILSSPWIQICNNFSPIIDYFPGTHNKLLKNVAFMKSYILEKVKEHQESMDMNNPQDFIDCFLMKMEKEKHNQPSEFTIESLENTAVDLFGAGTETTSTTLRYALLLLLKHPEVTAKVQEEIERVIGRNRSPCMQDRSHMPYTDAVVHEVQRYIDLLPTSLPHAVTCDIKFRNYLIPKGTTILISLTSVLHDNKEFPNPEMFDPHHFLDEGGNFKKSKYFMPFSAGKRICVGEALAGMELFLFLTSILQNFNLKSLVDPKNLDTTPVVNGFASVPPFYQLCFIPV
Voltage-gated inwardly rectifying potassium channel KCNH2, sequence (Q12809 whole entry): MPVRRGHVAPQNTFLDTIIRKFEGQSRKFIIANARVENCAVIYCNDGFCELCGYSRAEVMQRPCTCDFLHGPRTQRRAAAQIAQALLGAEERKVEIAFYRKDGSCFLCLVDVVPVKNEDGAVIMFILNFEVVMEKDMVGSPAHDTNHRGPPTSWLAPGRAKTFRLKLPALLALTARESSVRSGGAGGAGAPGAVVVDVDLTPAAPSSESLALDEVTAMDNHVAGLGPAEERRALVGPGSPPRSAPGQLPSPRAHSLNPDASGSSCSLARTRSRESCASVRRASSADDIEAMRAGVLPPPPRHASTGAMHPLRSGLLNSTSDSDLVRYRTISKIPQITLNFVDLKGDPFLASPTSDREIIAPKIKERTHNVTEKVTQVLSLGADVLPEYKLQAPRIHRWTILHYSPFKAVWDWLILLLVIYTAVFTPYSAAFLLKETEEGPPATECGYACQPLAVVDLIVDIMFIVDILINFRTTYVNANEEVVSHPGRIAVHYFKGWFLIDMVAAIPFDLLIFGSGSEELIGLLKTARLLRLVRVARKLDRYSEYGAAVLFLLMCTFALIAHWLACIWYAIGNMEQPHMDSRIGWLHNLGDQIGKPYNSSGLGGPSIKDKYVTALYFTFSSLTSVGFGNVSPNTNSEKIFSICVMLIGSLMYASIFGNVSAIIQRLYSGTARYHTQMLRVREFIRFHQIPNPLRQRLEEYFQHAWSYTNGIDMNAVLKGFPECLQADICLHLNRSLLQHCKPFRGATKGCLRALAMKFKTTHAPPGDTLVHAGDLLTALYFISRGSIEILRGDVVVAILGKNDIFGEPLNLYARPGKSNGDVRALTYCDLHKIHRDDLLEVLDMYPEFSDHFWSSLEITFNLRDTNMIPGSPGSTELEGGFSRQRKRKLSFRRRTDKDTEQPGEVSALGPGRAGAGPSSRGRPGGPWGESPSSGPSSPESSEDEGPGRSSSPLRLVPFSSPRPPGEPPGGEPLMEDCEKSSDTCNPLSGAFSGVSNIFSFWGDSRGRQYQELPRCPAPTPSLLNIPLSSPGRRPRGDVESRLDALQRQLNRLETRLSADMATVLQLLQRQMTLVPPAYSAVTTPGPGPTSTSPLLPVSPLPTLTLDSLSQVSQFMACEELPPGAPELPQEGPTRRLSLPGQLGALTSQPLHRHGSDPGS
Cytochrome P450 3A4, sequence (P08684 whole entry): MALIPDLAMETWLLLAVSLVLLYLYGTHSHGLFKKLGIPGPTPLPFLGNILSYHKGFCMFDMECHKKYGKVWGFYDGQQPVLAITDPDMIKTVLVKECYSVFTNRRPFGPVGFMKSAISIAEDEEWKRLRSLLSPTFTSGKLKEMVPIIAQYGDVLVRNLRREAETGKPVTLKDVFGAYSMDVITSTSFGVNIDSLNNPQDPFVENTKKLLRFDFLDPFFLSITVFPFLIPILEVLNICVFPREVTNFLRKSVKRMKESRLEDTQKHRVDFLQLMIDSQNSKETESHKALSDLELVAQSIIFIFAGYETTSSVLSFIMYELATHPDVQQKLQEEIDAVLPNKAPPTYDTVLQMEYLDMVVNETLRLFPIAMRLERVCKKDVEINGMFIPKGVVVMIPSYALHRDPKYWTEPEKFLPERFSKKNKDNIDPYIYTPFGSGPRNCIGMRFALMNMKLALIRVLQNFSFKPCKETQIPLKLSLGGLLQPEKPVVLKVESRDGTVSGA
Cytochrome P450 2C19, sequence (P33261 whole entry): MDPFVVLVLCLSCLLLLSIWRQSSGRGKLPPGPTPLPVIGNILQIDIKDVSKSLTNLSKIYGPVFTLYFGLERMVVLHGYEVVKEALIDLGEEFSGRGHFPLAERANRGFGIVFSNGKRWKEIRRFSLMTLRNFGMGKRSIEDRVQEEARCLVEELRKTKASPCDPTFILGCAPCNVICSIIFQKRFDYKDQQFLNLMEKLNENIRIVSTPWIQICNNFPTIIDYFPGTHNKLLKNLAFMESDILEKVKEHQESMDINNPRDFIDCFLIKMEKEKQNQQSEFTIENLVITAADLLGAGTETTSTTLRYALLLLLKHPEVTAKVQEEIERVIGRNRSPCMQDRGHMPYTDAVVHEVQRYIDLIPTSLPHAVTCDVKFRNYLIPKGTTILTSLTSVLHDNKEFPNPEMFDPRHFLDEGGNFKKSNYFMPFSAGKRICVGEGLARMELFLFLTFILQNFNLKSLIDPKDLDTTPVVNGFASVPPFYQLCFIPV
Cytochrome P450 2D6, sequence (P10635 whole entry): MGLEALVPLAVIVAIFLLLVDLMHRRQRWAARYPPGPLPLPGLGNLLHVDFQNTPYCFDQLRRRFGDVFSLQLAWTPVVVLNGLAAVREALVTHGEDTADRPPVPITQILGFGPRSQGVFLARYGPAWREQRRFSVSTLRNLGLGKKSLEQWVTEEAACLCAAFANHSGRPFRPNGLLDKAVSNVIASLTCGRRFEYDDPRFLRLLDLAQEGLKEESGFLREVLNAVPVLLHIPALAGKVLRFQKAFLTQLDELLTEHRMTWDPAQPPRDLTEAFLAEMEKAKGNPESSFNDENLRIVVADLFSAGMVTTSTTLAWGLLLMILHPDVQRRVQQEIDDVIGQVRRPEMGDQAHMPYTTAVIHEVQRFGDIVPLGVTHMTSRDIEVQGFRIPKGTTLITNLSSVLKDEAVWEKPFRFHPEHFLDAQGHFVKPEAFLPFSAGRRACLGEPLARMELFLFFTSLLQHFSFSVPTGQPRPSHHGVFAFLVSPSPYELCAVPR

In the case of COc1nc(-c2ccc(Cl)cc2)ccc1[C@@H](c1ccccc1)[C@@](O)(CCN(C)C)c1cccc2ccccc12, the MIC [1] is reported as 0.08 µg/mL (≈ 0.149 µM), the MIC [2] is reported as 0.56 µg/mL (≈ 1.04 µM) and the CC50 [3] is reported as > 64 µg/mL. The CC50 [4] was > 50 µg/mL, the MIC50 [5] was 0.083 µg/mL (≈ 0.155 µM) and the MIC90 [5] was 0.152 µg/mL (≈ 0.283 µM). It also gave a Papp A→B [6] of 0.04 ×10⁻⁶ cm/s, a Papp B→A [7] of 0.11 ×10⁻⁶ cm/s and an efflux ratio [8] of 2.54. The fraction unbound [9] was < 0.01, the fraction unbound [10] was < 0.01 and the microsomal CLint [11] was 39.4 µL/min/mg. For the same molecule, the microsomal CLint [12] was 45.7 µL/min/mg, the microsomal CLint [13] was 71.3 µL/min/mg and the IC50 (Cytochrome P450 1A2) was > 10 µM. For the same molecule, the IC50 (Cytochrome P450 2C9) was > 10 µM, the IC50 (Cytochrome P450 2C19) was > 10 µM and the IC50 (Cytochrome P450 2D6) was > 10 µM. For the same molecule, the IC50 (Cytochrome P450 3A4) was > 10 µM, the IC50 [14] was > 30 µM and the clearance [15] was 3.59 mL/min/kg. For the same molecule, the Vd [16] was 10.4 L/kg, the half-life [17] was 46.3 h and the Cmax [18] was 503 ng/mL. The AUC(0-t) [19] was 10200 ng·h/mL, the bioavailability [20] was 40.7% and the clearance [21] was 8.25 mL/min/kg. For the same molecule, the Vd [22] was 9.2 L/kg, the half-life [23] was 25.6 h and the Cmax [24] was 328 ng/mL. The AUC(0-t) [25] was 4080 ng·h/mL, the bioavailability [26] was 36.7% and the clearance [27] was 2.04 mL/min/kg. The Vd [28] was 6.04 L/kg, the half-life [29] was 56.2 h and the Cmax [30] was 390 ng/mL. It also gave an AUC(0-t) [31] of 8500 ng·h/mL, a bioavailability [32] of 58.9% and a concentration at 96 h [33] of 857 ng/g. For the same molecule, the concentration at 96 h [34] was 25.4 ng/mL, the Kp at 96 h [35] was 33.7 and the concentration at 96 h [36] was 337 ng/g. The concentration at 96 h [37] was 4.74 ng/mL, the Kp at 96 h [38] was 71.1 and the AUC at 336 h [39] was 248 µM·h. For the same molecule, the Activity [40] was “Toxic” and the Activity [41] was “Non-Toxic”.
